Measurements as given in ChEMBL document CHEMBL1932989, “Dibasic biphenyl H3 receptor antagonists: Steric tolerance for a lipophilic side chain” (Eur J Med Chem, 2012).
The source made the active and inactive calls. No cut-off for these calls is given here.

Target: Histamine H1 receptor (Cavia porcellus) (UniProt P31389)
Experiment: Antagonist activity at histamine H1 receptor in guinea pig longitudinally mounted ileum assessed as […] up to 10 uM […]
Assay type: functional, tissue-based

Sequence of Histamine H1 receptor (Cavia porcellus) (P31389 whole entry): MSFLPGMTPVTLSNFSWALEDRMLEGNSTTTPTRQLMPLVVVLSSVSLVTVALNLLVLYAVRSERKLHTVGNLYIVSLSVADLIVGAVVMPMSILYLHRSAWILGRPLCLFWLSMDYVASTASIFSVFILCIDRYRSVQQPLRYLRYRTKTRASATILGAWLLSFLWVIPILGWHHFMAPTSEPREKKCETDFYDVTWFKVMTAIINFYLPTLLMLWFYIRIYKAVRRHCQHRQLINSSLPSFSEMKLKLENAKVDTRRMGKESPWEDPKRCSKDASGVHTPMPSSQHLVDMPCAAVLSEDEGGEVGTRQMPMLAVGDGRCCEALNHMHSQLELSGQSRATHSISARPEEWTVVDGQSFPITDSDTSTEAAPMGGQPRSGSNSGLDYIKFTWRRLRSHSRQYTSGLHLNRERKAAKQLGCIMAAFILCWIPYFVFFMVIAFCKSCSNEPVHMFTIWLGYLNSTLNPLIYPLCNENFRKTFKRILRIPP

Row | Structure (SMILES) | Activity
1 | C[C@H]1CCCN1[C@@H](CCCOc1ccccc1)c1ccc(-c2ccc(CN3CCCCC3)cc2)cc1 | inactive
2 | C[C@H]1CCCN1[C@H](CCCOc1ccccc1)c1ccc(-c2ccc(CN3CCCCC3)cc2)cc1 | inactive
3 | COc1ccc(OCCC[C@@H](c2ccc(-c3ccc(CN4CCCCC4)cc3)cc2)N2CCC[C@@H]2C)cc1 | inactive
4 | C[C@H]1CCCN1Cc1ccc(-c2ccc(CN3CCCCC3)cc2)cc1 | inactive
5 | CCCC[C@@H](c1ccc(-c2ccc(CN3CCCCC3)cc2)cc1)N1CCC[C@H]1C | inactive
6 | CCCC[C@H](c1ccc(-c2ccc(CN3CCCCC3)cc2)cc1)N1CCC[C@@H]1C | inactive

Next, values leading:

Row | Activity | Structure (SMILES)
7 | inactive | COc1ccc(OCCC[C@H](c2ccc(-c3ccc(CN4CCCCC4)cc3)cc2)N2CCC[C@@H]2C)cc1
8 | inactive | CCCCC(c1ccc(-c2ccc(CN3CCCCC3)cc2)cc1)N1CCCCC1 (racemic)
9 | inactive | C[C@@H]1CCCN1Cc1ccc(-c2ccc(CN3CCCCC3)cc2)cc1
10 | inactive | CCCC[C@@H](c1ccc(-c2ccc(CN3CCCCC3)cc2)cc1)N1CCC[C@@H]1C

Target: T1, Histamine H3 receptor (Homo sapiens, UniProt Q9Y5N1)
Experiment: Antagonist activity at human histamine H3 receptor expressed in human SK-N-MC cells assessed as inhibition of (R)-alpha-methylhistamine-induced effect after 6 hrs by beta-galactosidase reporter gene assay
Assay type: functional, cell-based
How it was run: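 SK-N-MC cells expressing human H3 receptor and a β-galactosidase reporter; compounds (1 nM–10 µM) added 10 min before (R)-α-methylhistamine (0.1–100 nM), forskolin 5 µM added 5 min after compound. Incubated 6 h at 37 °C, cells lysed, chlorophenol red β-D-galactopyranoside colour read at 570 nm. Response as % agonist maximum; pKB by Furchgott equation, or pD2' by Van Rossum for non-surmountable antagonism; mean ± SEM.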

T1 sequence (Q9Y5N1 whole entry): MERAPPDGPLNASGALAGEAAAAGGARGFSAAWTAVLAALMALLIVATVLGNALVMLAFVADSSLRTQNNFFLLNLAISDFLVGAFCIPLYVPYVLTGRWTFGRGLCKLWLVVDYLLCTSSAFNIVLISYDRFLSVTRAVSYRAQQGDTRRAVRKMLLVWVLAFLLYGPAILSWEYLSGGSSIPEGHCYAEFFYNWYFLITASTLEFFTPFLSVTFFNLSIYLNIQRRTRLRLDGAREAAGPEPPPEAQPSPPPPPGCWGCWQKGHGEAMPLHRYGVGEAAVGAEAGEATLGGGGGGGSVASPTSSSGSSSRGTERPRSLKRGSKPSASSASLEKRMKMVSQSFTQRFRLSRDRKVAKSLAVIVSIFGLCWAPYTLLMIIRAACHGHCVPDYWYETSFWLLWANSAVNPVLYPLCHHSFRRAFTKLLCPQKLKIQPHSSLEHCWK

Row | Structure (SMILES) | pKb
11 | C[C@H]1CCCN1[C@@H](CCCOc1ccccc1)c1ccc(-c2ccc(CN3CCCCC3)cc2)cc1 | 9.15
12 | C[C@H]1CCCN1[C@H](CCCOc1ccccc1)c1ccc(-c2ccc(CN3CCCCC3)cc2)cc1 | 8.48
13 | COc1ccc(OCCC[C@@H](c2ccc(-c3ccc(CN4CCCCC4)cc3)cc2)N2CCC[C@@H]2C)cc1 | 8.71
14 | C[C@H]1CCCN1Cc1ccc(-c2ccc(CN3CCCCC3)cc2)cc1 | 9.46
15 | CCCC[C@@H](c1ccc(-c2ccc(CN3CCCCC3)cc2)cc1)N1CCC[C@H]1C | 8.58
16 | CCCC[C@H](c1ccc(-c2ccc(CN3CCCCC3)cc2)cc1)N1CCC[C@@H]1C | 8.81

Results, then the compound that gave them:

Row | pKb | Structure (SMILES)
17 | 8.71 | COc1ccc(OCCC[C@H](c2ccc(-c3ccc(CN4CCCCC4)cc3)cc2)N2CCC[C@@H]2C)cc1
18 | 8.81 | CCCCC(c1ccc(-c2ccc(CN3CCCCC3)cc2)cc1)N1CCCCC1 (racemic)
19 | 9.16 | C[C@@H]1CCCN1Cc1ccc(-c2ccc(CN3CCCCC3)cc2)cc1
20 | 8.37 | CCCC[C@@H](c1ccc(-c2ccc(CN3CCCCC3)cc2)cc1)N1CCC[C@@H]1C

Target: Histamine H3 receptor (Rattus norvegicus, UniProt Q9QYN8)
Experiment: Displacement of [3H]RAMHA from rat histamine H3 receptor in rat cerebral cortex membranes
Assay type: cell membranes, Membrane
How it was run: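 Rat brain membranes (Kilpatrick method) incubated 45 min with 0.5 nM [3H]-(R)-α-methylhistamine and compound (0.03 nM–10 μM) in 50 mM Tris–HCl pH 7.4, 50 mM NaCl, 0.5 mM EDTA. Vacuum filtration, two ice-cold buffer rinses. Nonspecific binding with 10 μM thioperamide. pIC50 converted to pKi via Cheng–Prusoff; means ± SEM.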

Sequence of Histamine H3 receptor (Rattus norvegicus, UniProt Q9QYN8) (Q9QYN8 whole entry): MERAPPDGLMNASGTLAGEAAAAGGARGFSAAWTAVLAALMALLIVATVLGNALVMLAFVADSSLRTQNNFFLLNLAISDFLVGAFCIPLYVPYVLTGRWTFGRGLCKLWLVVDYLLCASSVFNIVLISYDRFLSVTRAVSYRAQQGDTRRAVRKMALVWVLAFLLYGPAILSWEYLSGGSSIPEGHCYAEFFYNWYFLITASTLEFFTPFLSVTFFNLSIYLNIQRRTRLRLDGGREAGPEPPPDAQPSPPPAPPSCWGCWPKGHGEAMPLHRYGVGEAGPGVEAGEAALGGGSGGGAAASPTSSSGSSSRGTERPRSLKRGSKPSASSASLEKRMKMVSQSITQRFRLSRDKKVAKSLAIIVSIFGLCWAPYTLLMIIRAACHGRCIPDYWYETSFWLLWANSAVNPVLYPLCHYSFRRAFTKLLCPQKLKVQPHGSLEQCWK

Row | Structure (SMILES) | Ki [nM]
21 | C[C@H]1CCCN1[C@@H](CCCOc1ccccc1)c1ccc(-c2ccc(CN3CCCCC3)cc2)cc1 | 4.68
22 | C[C@H]1CCCN1[C@H](CCCOc1ccccc1)c1ccc(-c2ccc(CN3CCCCC3)cc2)cc1 | 6.61
23 | COc1ccc(OCCC[C@@H](c2ccc(-c3ccc(CN4CCCCC4)cc3)cc2)N2CCC[C@@H]2C)cc1 | 2.09
24 | C[C@H]1CCCN1Cc1ccc(-c2ccc(CN3CCCCC3)cc2)cc1 | 0.372
25 | CCCC[C@@H](c1ccc(-c2ccc(CN3CCCCC3)cc2)cc1)N1CCC[C@H]1C | 16.2
26 | CCCC[C@H](c1ccc(-c2ccc(CN3CCCCC3)cc2)cc1)N1CCC[C@@H]1C | 8.71

The remaining compounds from weak to strong by Ki, led by results:

Row | Ki [nM] | Structure (SMILES)
27 | 6.61 | COc1ccc(OCCC[C@H](c2ccc(-c3ccc(CN4CCCCC4)cc3)cc2)N2CCC[C@@H]2C)cc1
28 | 4.27 | CCCCC(c1ccc(-c2ccc(CN3CCCCC3)cc2)cc1)N1CCCCC1 (racemic)
29 | 3.55 | C[C@@H]1CCCN1Cc1ccc(-c2ccc(CN3CCCCC3)cc2)cc1
30 | 1.41 | CCCC[C@@H](c1ccc(-c2ccc(CN3CCCCC3)cc2)cc1)N1CCC[C@@H]1C

Target: Histamine H4 receptor (Homo sapiens, UniProt Q9H3N8)
Experiment: Displacement of [3H]histamine from human histamine H4 receptor expressed in GPCR97 transfected human SK-N-MC cells
Assay type: cell-based
How it was run: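 Membranes of SK-N-MC cells stably expressing human H4, 60 min at room temperature with 10 nM [3H]-histamine, competitor 0.01 nM–10 μM. Filtration with two ice-cold Tris–HCl/EDTA washes. 10 μM histamine defined nonspecific binding. pKi derived from pIC50 by Cheng–Prusoff.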

Row | Structure (SMILES) | Ki [nM]
31 | C[C@H]1CCCN1[C@@H](CCCOc1ccccc1)c1ccc(-c2ccc(CN3CCCCC3)cc2)cc1 | ≥ 31600
32 | C[C@H]1CCCN1[C@H](CCCOc1ccccc1)c1ccc(-c2ccc(CN3CCCCC3)cc2)cc1 | ≥ 31600
33 | COc1ccc(OCCC[C@@H](c2ccc(-c3ccc(CN4CCCCC4)cc3)cc2)N2CCC[C@@H]2C)cc1 | ≥ 31600
34 | C[C@H]1CCCN1Cc1ccc(-c2ccc(CN3CCCCC3)cc2)cc1 | ≥ 31600
35 | CCCC[C@@H](c1ccc(-c2ccc(CN3CCCCC3)cc2)cc1)N1CCC[C@H]1C | ≥ 31600
36 | CCCC[C@H](c1ccc(-c2ccc(CN3CCCCC3)cc2)cc1)N1CCC[C@@H]1C | ≥ 31600

The next lines start with the values.

Row | Ki [nM] | Structure (SMILES)
37 | ≥ 31600 | COc1ccc(OCCC[C@H](c2ccc(-c3ccc(CN4CCCCC4)cc3)cc2)N2CCC[C@@H]2C)cc1
38 | ≥ 31600 | CCCCC(c1ccc(-c2ccc(CN3CCCCC3)cc2)cc1)N1CCCCC1 (racemic)
39 | ≥ 31600 | C[C@@H]1CCCN1Cc1ccc(-c2ccc(CN3CCCCC3)cc2)cc1
40 | ≥ 31600 | CCCC[C@@H](c1ccc(-c2ccc(CN3CCCCC3)cc2)cc1)N1CCC[C@@H]1C

Target: T1, Histamine H3 receptor
Experiment: Displacement of [3H]RAMHA from human histamine H3 receptor expressed in GPCR97 transfected human SK-N-MC cells
Assay type: cell-based
How it was run: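 SK-N-MC cell membranes stably expressing human H3; 60 min at room temperature with 0.5 nM [3H]-(R)-α-methylhistamine, competitor 0.01 nM–10 μM. Filtration, two washes with ice-cold 50 mM Tris–HCl/5 mM EDTA. Nonspecific binding with 10 μM histamine. pIC50 from displacement curves converted to pKi by Cheng–Prusoff; means ± SEM.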

Row | Structure (SMILES) | Ki [nM]
41 | C[C@H]1CCCN1[C@@H](CCCOc1ccccc1)c1ccc(-c2ccc(CN3CCCCC3)cc2)cc1 | 2.57
42 | C[C@H]1CCCN1[C@H](CCCOc1ccccc1)c1ccc(-c2ccc(CN3CCCCC3)cc2)cc1 | 0.513
43 | COc1ccc(OCCC[C@@H](c2ccc(-c3ccc(CN4CCCCC4)cc3)cc2)N2CCC[C@@H]2C)cc1 | 2.04
44 | C[C@H]1CCCN1Cc1ccc(-c2ccc(CN3CCCCC3)cc2)cc1 | 0.661
45 | CCCC[C@@H](c1ccc(-c2ccc(CN3CCCCC3)cc2)cc1)N1CCC[C@H]1C | 2.34
46 | CCCC[C@H](c1ccc(-c2ccc(CN3CCCCC3)cc2)cc1)N1CCC[C@@H]1C | 1.55

More lines, now with the values ahead:

Row | Ki [nM] | Structure (SMILES)
47 | 1.26 | COc1ccc(OCCC[C@H](c2ccc(-c3ccc(CN4CCCCC4)cc3)cc2)N2CCC[C@@H]2C)cc1
48 | 1.29 | CCCCC(c1ccc(-c2ccc(CN3CCCCC3)cc2)cc1)N1CCCCC1 (racemic)
49 | 1.48 | C[C@@H]1CCCN1Cc1ccc(-c2ccc(CN3CCCCC3)cc2)cc1
50 | 1.26 | CCCC[C@@H](c1ccc(-c2ccc(CN3CCCCC3)cc2)cc1)N1CCC[C@@H]1C

Target: Histamine H2 receptor (Cavia porcellus) (UniProt P47747)
Experiment: Antagonist activity at histamine H2 receptor in guinea pig spontaneously beating isolated atria assessed as changes in rate of spontaneous beating at 1 uM by cardiotachograph analysis

Sequence of Histamine H2 receptor (Cavia porcellus) (P47747 whole entry): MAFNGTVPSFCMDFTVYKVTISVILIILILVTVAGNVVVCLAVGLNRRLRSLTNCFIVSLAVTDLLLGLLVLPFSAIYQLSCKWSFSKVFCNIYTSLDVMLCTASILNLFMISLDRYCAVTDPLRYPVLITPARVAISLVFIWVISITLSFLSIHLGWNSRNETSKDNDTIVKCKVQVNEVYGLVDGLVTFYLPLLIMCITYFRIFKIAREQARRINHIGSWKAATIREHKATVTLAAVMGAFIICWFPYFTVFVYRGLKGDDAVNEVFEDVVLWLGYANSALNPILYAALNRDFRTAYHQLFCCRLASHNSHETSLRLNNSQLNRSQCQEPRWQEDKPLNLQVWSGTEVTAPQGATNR

Row | Structure (SMILES) | Activity
51 | C[C@H]1CCCN1[C@@H](CCCOc1ccccc1)c1ccc(-c2ccc(CN3CCCCC3)cc2)cc1 | inactive
52 | C[C@H]1CCCN1[C@H](CCCOc1ccccc1)c1ccc(-c2ccc(CN3CCCCC3)cc2)cc1 | inactive
53 | COc1ccc(OCCC[C@@H](c2ccc(-c3ccc(CN4CCCCC4)cc3)cc2)N2CCC[C@@H]2C)cc1 | inactive
54 | C[C@H]1CCCN1Cc1ccc(-c2ccc(CN3CCCCC3)cc2)cc1 | inactive
55 | CCCC[C@@H](c1ccc(-c2ccc(CN3CCCCC3)cc2)cc1)N1CCC[C@H]1C | inactive
56 | CCCC[C@H](c1ccc(-c2ccc(CN3CCCCC3)cc2)cc1)N1CCC[C@@H]1C | inactive

Now from value to compound:

Row | Activity | Structure (SMILES)
57 | inactive | COc1ccc(OCCC[C@H](c2ccc(-c3ccc(CN4CCCCC4)cc3)cc2)N2CCC[C@@H]2C)cc1
58 | inactive | CCCCC(c1ccc(-c2ccc(CN3CCCCC3)cc2)cc1)N1CCCCC1 (racemic)
59 | inactive | C[C@@H]1CCCN1Cc1ccc(-c2ccc(CN3CCCCC3)cc2)cc1
60 | inactive | CCCC[C@@H](c1ccc(-c2ccc(CN3CCCCC3)cc2)cc1)N1CCC[C@@H]1C

Target: Neuronal acetylcholine receptor subunit alpha-7 (Homo sapiens) (UniProt P36544)
Experiment: Displacement of [125I]alpha-bungarotoxin from human alpha7 nicotinic receptor at 1 uM by scintillation counting
How it was run: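 Membrane homogenates bearing human α7 nicotinic receptor (20 µg protein) incubated 120 min at 37 °C with 0.05 nM [125I]α-bungarotoxin in 50 mM K2HPO4/KH2PO4 pH 7.4, 10 mM MgCl2, 0.1% BSA. Nonspecific binding with 1 µM α-bungarotoxin. Filtration on PEI-soaked glass fibre, scintillation counting; % inhibition of specific binding, duplicate.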

Sequence of Neuronal acetylcholine receptor subunit alpha-7 (Homo sapiens) (P36544 whole entry): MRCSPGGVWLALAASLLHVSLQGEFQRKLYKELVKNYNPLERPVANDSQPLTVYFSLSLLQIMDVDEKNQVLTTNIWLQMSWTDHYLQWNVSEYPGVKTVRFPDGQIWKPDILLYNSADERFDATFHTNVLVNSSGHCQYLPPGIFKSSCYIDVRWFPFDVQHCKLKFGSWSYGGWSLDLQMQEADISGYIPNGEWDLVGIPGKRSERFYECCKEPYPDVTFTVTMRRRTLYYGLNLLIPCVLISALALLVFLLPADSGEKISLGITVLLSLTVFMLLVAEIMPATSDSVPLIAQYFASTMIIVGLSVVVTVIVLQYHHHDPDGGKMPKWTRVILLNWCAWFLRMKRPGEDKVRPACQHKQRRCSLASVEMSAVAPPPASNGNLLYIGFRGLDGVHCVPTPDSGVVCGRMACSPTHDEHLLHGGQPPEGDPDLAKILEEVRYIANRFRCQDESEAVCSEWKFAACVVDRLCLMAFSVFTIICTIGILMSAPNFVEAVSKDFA

Row | Structure (SMILES) | inhibition
61 | C[C@H]1CCCN1[C@H](CCCOc1ccccc1)c1ccc(-c2ccc(CN3CCCCC3)cc2)cc1 | inactive
